For data set [1], the target named is T1, hERG (KCNH2) (Homo sapiens, UniProt Q12809). Description: Inhibition of human ERG expressed in […] cells at 10 uM after 3 to 8 mins by voltage clamp assay. It counts as cell-based. The note with it: HEK297 cells that express human ERG. A digest of the protocol:
(§1)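 Automated whole-cell voltage clamp at 25 °C on HEK cells stably expressing human hERG; K-based intracellular (pH 7.2), Na-based extracellular (pH 7.4) solutions. 2 s pulses to +20 mV, 15 s interpulse; compound until steady current (3-8 min), washout, 10 μM cisapride control. Percent of vehicle tail current; triplicate, mean ± SEM at highest concentration.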

Data set [2] addresses T2, 5-hydroxytryptamine receptor 6 (Homo sapiens, UniProt P50406). Description: Antagonist activity at human 5HT6 receptor expressed in HEK293 cells assessed as inhibition of serotonin-induced cAMP release. In kind it is functional, cell-based. In a few lines: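 Tetracycline-induced T-Rex 5-HT6 HEK cells in HBSS with 1 mM MgCl₂, 1 mM CaCl₂, 5 mM HEPES pH 7.4, 100 μM IBMX; compounds 15 min (0.1% DMSO final), then serotonin 10 nM final for 30 min at room temp. cAMP by LANCE TR-FRET. Ki from concentration-dependent inhibition; geometric mean of three to four independent experiments, each curve in duplicate.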

In data set [3] the target is T2, 5-hydroxytryptamine receptor 6. Description: Antagonist activity at 5HT6 receptor. It counts as functional. A digest of the protocol: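 Human 5-HT6R expressed in HEK293 cells (T-Rex, tetracycline-induced a day before). Compounds preincubated 15 min in HBSS with 1 mM MgCl2, 1 mM CaCl2, 5 mM HEPES pH 7.4, 100 μM IBMX, 0.1% DMSO final. Serotonin then added to 10 nM final, 30 min at room temperature. cAMP measured by LANCE TR-FRET. Ki from concentration-dependent inhibition, geometric mean of 3-4 experiments, duplicate curves.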

In data set [4] the target is 5-hydroxytryptamine receptor 2B (Homo sapiens, UniProt P41595). Description: Antagonist activity at human 5HT2B receptor expressed in HEK293 cells assessed as inhibition of alpha-Me-serotonin-induced intracellular calcium mobilization by spectrophotometry. It counts as functional, cell-based. In a few lines:
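Tetracycline-induced T-Rex 5-HT2B HEK cells, Fura-2AM loaded (4 μM, 30 min, room temp, dark), suspended at (3-4) × 10⁶ cells/mL, diluted into HEPES-buffered saline with 1.8 mM CaCl₂ in stirred cuvette. Compound added after 20-30 s baseline, then serotonin challenge; Fura-2 ratio 340/380 nm excitation, 510 nm emission. Ki from concentration-dependent inhibition; geometric mean of three to four experiments, duplicate curves.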
Background: Calcium assays in cells follow changes in intracellular calcium, usually with a dye or a luminescent sensor.

For data set [5], the target named is T1, hERG (KCNH2). Description: Inhibition of human ERG expressed in […] cells at 3 uM after 3 to 8 mins by voltage clamp assay. It counts as cell-based. The following applies: HEK297 cells that express human ERG. A digest of the protocol: as §1
In data set [6] the target is T2, 5-hydroxytryptamine receptor 6. Description: Displacement of [3H]lysergic acid diethylamide from human recombinant 5HT6 receptor expressed in human HeLa cells. In kind it is cell-based. A digest of the protocol: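 Ki from concentration-dependent displacement of [3H]lysergic acid diethylamide in a contracted radioligand binding assay; each curve measured in duplicate.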
(In general: In a radioligand displacement assay an active substance lowers the binding of a labelled ligand.)

Data set [7] addresses T1, hERG (KCNH2). Description: Inhibition of human ERG expressed in […] cells at 90 uM after 3 to 8 mins by voltage clamp assay. The following applies: […] cells that express human ERG. It counts as cell-based. In a few lines:
as §1

T1 sequence (Q12809 whole entry): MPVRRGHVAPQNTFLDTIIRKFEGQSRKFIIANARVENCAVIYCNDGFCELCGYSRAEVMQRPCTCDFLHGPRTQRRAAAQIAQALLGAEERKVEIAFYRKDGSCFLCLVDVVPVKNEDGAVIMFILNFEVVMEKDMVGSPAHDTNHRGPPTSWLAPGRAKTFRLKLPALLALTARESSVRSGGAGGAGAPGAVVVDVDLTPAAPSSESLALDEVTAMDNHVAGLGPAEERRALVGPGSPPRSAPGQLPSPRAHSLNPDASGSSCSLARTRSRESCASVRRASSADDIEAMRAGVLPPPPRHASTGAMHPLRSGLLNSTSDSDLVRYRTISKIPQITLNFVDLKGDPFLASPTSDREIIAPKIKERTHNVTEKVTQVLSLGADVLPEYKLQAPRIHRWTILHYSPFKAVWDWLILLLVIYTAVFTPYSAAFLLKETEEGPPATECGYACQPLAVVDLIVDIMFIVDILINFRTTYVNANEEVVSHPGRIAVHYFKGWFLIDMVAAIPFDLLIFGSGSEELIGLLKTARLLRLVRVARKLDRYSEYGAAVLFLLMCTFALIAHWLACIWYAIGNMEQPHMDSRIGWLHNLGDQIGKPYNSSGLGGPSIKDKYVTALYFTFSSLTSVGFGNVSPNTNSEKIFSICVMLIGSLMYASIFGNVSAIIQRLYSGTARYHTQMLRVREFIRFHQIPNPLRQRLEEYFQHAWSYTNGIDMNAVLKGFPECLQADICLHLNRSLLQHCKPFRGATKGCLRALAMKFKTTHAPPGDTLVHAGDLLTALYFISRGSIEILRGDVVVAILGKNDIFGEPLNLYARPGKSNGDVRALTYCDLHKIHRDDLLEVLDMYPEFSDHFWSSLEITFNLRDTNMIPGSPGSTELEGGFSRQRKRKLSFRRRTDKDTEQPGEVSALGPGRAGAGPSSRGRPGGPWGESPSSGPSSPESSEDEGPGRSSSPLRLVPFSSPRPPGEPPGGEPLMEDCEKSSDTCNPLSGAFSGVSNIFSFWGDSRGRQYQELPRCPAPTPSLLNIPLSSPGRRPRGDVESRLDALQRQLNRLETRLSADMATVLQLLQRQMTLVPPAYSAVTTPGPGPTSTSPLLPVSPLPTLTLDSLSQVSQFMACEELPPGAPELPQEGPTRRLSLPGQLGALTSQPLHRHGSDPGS
Sequence of 5-hydroxytryptamine receptor 2B (P41595 whole entry): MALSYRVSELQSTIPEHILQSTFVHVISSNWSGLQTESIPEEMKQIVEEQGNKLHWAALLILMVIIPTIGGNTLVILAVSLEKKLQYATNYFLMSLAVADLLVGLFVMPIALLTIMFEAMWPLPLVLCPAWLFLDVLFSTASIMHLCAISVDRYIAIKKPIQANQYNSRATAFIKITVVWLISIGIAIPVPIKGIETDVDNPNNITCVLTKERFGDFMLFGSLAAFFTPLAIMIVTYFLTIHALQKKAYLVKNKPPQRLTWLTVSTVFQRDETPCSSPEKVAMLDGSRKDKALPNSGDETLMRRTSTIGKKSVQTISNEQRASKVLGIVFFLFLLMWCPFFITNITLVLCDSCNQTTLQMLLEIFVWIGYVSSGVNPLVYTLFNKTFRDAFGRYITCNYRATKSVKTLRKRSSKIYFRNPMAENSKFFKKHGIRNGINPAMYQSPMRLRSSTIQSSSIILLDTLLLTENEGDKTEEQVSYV
T2 sequence (P50406 whole entry): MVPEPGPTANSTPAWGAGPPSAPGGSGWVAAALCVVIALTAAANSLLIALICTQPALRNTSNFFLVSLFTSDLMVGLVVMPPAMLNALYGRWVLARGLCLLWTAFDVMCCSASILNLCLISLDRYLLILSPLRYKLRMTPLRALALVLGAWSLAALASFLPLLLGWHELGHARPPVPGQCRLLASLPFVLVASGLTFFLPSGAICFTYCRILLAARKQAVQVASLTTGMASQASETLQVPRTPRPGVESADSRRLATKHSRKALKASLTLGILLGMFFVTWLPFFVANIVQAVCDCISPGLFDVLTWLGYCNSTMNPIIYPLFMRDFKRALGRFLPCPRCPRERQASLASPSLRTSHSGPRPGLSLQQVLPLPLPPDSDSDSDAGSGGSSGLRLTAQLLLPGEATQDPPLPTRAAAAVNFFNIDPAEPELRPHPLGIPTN

Broadly, the inhibition is the relative decrease from the control value, in per cent. A lower inhibition goes with little suppression. Molecule `CNc1nn2c3c(c(C)nc2c1S(=O)(=O)c1ccccc1)CCCC3` displayed an inhibition at 10 µM against hERG (KCNH2) [1] of 52.4%. By Ki is commonly meant a dissociation constant, usually derived from enzyme kinetics or from competition with a known ligand. With `Cc1nc2c(S(=O)(=O)c3ccccc3)c(N3CCNCC3)nn2c2c1CCCC2`, the Ki in data set [2] is 1760 nM. The term IC50 denotes the midpoint of a concentration-inhibition curve. Take `CSc1nn2c3c(c(C)nc2c1S(=O)(=O)c1ccccc1)CCCC3`: the IC50 in data set [3] turned out to be 6 nM.

Turning to `CNc1nn2cc3c(nc2c1S(=O)(=O)c1ccccc1)CCCC3`, the Ki amounted to 169 nM in data set [4] and 0.542 nM in data set [2]. Turning to `CN(C)c1nn2c3c(cnc2c1S(=O)(=O)c1ccccc1)CCC3`, the inhibitory constant (Ki) in data set [2] amounted to 28.8 nM.

For `Cc1nc2c(S(=O)(=O)c3ccccc3)c(N3CCNCC3)nn2c2c1CCC2`, the Ki in data set [2] worked out at 869 nM.

Take `Cc1nc2c(S(=O)(=O)c3ccccc3)c(N(C)C)nn2c2c1CCC2`: in data set [2], the Ki is 25.5 nM. Regarding `CNc1nn2c3c(c(C)nc2c1S(=O)(=O)c1ccccc1)CCC3`, at hERG (KCNH2) [5], the inhibition at 3 µM is 4.3%. The Ki in data set [4] amounted to 188 nM; in data set [2], 0.413 nM.

Turning to `CNc1nn2c(C)c3c(nc2c1S(=O)(=O)c1ccccc1)CCCC3`, at hERG (KCNH2) [5], the inhibition at 3 µM was 12.5%.

On to `CNc1nn2c3c(cnc2c1S(=O)(=O)c1ccccc1)CCCC3`, for which the Ki stood at 153 nM in data set [4] and 0.259 nM in data set [2]. As to `CNc1nn2c3c(cnc2c1S(=O)(=O)c1ccccc1)CCC3`, the Ki worked out at 0.088 nM in data set [6], 464 nM in data set [4] and 0.375 nM in data set [2]. Also, testing at 90 µM against hERG (KCNH2) [7] gave an inhibition of 29.5%.

The values above are taken from ChEMBL document CHEMBL1155448, “(3-Phenylsulfonylcycloalkano[e and d]pyrazolo[1,5-a]pyrimidin-2-yl)amines: potent and selective antagonists of the serotonin 5-HT6 receptor” (J Med Chem, 2010).
